From ChEMBL document CHEMBL1759847, “Design and synthesis of isoquinolines and benzimidazoles as RAF kinase inhibitors” (Bioorg Med Chem Lett, 2011) come the findings set out here.

As a reminder, the IC50 is the concentration that inhibits the measured activity by half. High values mean weaker potency in that assay, low ones greater potency in that assay.

Sequence of RAF proto-oncogene serine/threonine-protein kinase (P04049 whole entry): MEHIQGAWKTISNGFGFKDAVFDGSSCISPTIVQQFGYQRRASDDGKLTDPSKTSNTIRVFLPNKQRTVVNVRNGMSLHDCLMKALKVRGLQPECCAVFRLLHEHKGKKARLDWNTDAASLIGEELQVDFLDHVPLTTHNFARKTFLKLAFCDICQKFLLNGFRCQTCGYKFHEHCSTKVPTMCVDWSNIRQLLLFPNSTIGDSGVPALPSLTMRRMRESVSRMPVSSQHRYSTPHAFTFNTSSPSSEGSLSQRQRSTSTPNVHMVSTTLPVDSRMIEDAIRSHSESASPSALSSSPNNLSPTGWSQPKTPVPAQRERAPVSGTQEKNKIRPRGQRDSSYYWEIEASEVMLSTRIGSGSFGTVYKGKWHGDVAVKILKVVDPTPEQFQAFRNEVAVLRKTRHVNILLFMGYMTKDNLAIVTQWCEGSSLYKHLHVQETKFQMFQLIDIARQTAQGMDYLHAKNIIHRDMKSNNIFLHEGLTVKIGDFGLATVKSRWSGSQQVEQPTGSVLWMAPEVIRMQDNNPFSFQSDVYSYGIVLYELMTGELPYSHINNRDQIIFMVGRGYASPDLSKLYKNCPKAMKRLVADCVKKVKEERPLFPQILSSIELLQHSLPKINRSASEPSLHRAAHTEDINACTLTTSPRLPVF

The assay has as its target RAF proto-oncogene serine/threonine-protein kinase (Homo sapiens, UniProt P04049). In words: Inhibition of human cRAF using [gamma-33P-ATP] as a substrate by scintillation counting. An outline of the steps:
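Recombinant human c-RAF (5–10 mU) in 25 mM Tris pH 7.5 with 0.02 mM EGTA, 10 mM Mg acetate and 0.66 mg/mL myelin basic protein as phosphoacceptor; started by adding MgATP mix containing [γ-33P]ATP (approx. 500 cpm/pmol). Incubated 40 min at room temperature, stopped with 3% phosphoric acid, spotted on P30 filtermat, washed, dried and counted by scintillation.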
The molecule `CNC(=O)c1cc2ccc(CCNC(=O)Nc3cc(C)c(Cl)cc3OC)cc2cn1` showed an IC50 of 190 nM.

For `CNC(=O)c1cc2ccc(CCNC(=O)Nc3cccc(C(F)(F)F)c3)cc2cn1`, the concentration for half-maximal inhibition (IC50) was 360 nM. Against the preceding molecule, the IC50 is about 1.9-fold higher. The figure for `CNC(=O)c1cc2ccc(CCNC(=O)Nc3cccc(OC(F)(F)F)c3)cc2cn1` is 260 nM; for `CNC(=O)c1cc2ccc(CCNC(=O)Nc3cccc(S(=O)(=O)C(F)(F)F)c3)cc2cn1` it is 200 nM; for `CNC(=O)c1cc2ccc(CCNC(=O)Nc3ccc(C(F)(F)F)cc3)cc2cn1` it is 370 nM. `CNC(=O)c1cc2ccc(CCNC(=O)Nc3ccc(C)c(C(F)(F)F)c3)cc2cn1`: the 50% inhibitory concentration (IC50) was determined as 200 nM.

Consider `CNC(=O)c1cc2ccc(CCNC(=O)Nc3ccc(Cl)c(C(F)(F)F)c3)cc2cn1`, for which the IC50 was determined as 160 nM. Molecule `CNC(=O)c1cc2ccc(CCNC(=O)Nc3ccc(F)c(C(F)(F)F)c3)cc2cn1` showed a 50% inhibitory concentration (IC50) of 240 nM. Take `CNC(=O)c1cc2ccc(CCNC(=O)Nc3cc(C(F)(F)F)ccc3F)cc2cn1`: the half-maximal inhibitory concentration (IC50) stood at 250 nM. The value for `CNC(=O)c1cc2ccc(CCNC(=O)Nc3cc(C(F)(F)F)ccc3OC)cc2cn1` was 120 nM; that for `CNC(=O)c1cc2ccc(CCNC(=O)Nc3cc(C(F)(F)F)ccc3OCCN(C)C)cc2cn1` was 450 nM. In the case of `CNC(=O)c1cc2ccc(CCNC(=O)Nc3cc(Cl)c(C)cc3OC)cc2cn1`, inhibition was half-maximal at 110 nM (IC50).

The molecule `CNC(=O)c1cc2ccc(CCNC(=O)Nc3cc(C(F)(F)F)c(Cl)cc3OC)cc2cn1` registered an IC50 of 80 nM. Take `CNC(=O)c1cc2ccc(CCNC(=O)Nc3cc(C(F)(F)F)c(Cl)cc3OCCN(C)C)cc2cn1`: the IC50 was 340 nM. On to `CNC(=O)c1nc2ccc(CCNC(=O)Nc3cc(C(F)(F)F)ccc3OC)cc2[nH]1`, for which the IC50 was found to be 340 nM. In other words, the sub-micromolar range. With `COC(=O)Nc1nc2ccc(CCNC(=O)Nc3cc(C(F)(F)F)ccc3OC)cc2[nH]1`, inhibition was half-maximal at 810 nM (IC50). Against the preceding molecule, the IC50 is about 2.4-fold higher. The value for `COc1ccc(C(F)(F)F)cc1NC(=O)NCCc1ccc2nc(NC(C)=O)[nH]c2c1` was 170 nM. With `CNC(=O)c1nc2ccc(CCNC(=O)Nc3ccc(Cl)c(C(F)(F)F)c3)cc2[nH]1`, it took 280 nM to reach half-maximal inhibition (IC50). The value for `COC(=O)Nc1nc2ccc(CCNC(=O)Nc3ccc(Cl)c(C(F)(F)F)c3)cc2[nH]1` was 660 nM; that for `CC(=O)Nc1nc2ccc(CCNC(=O)Nc3ccc(Cl)c(C(F)(F)F)c3)cc2[nH]1` was 140 nM; that for `CC(=O)Nc1nc2ccc(CCNC(=O)Nc3cccc(C(F)(F)F)c3)cc2[nH]1` was 480 nM. Turning to `CC(=O)Nc1nc2ccc(CCNC(=O)Nc3ccc(Cl)c(Cl)c3)cc2[nH]1`, half-maximal inhibition (IC50) was put at 480 nM. The figure for `CC(=O)Nc1nc2ccc(CCNC(=O)Nc3ccc(C)c(Cl)c3)cc2[nH]1` is 530 nM; for `COc1cc(C)c(Cl)cc1NC(=O)NCCc1ccc2nc(NC(C)=O)[nH]c2c1` it is 190 nM. As for `COc1cc(Cl)c(C)cc1NC(=O)NCCc1ccc2nc(NC(C)=O)[nH]c2c1`, half-maximal inhibition (IC50) was put at 320 nM. The figure for `CNCCOc1ccc(C)cc1NC(=O)NCCc1ccc2nc(NC(C)=O)[nH]c2c1` is 580 nM.

Turning to `CNCCOc1cc(Cl)c(C)cc1NC(=O)NCCc1ccc2nc(NC(C)=O)[nH]c2c1`, 490 nM corresponded to half-maximal inhibition (IC50). Consider `CNCCOc1ccc(C(F)(F)F)cc1NC(=O)NCCc1ccc2nc(NC(C)=O)[nH]c2c1`, for which the IC50 was found to be 210 nM.

`CNCCOc1cc(Cl)c(C(F)(F)F)cc1NC(=O)NCCc1ccc2nc(NC(C)=O)[nH]c2c1` registered an IC50 of 230 nM. In the case of `CC(=O)Nc1nc2ccc(CCNC(=O)Nc3cc(C)c(Cl)cc3OCCN)cc2[nH]1`, the half-inhibitory concentration (IC50) was 550 nM. Regarding `CC(=O)Nc1nc2ccc(CCNC(=O)Nc3cc(C(F)(F)F)ccc3OCCN)cc2[nH]1`, the IC50 amounted to 250 nM. The figure for `CC(=O)Nc1nc2ccc(CCNC(=O)Nc3cc(C(F)(F)F)c(Cl)cc3OCCN)cc2[nH]1` is 180 nM; for `CC(=O)Nc1nc2ccc(CCNC(=O)Nc3cc(C(F)(F)F)ccc3OCC3CCCN3)cc2[nH]1` (stereo not drawn) it is 230 nM.
